Source: PubChem
An excerpt weighted towards active compounds, which were near 1.9% of everything screened.
HGIII-sPLA2 inh = Inhibits HGIII-sPLA2 liposome hydrolysis, primary screen; Q9NZ20; QFRET BODIPY PC-A2 liposome hydrolysis, fluorescence; inhibition, % at 12.2 µM; 370,000 compounds, 0.56% hits; AID 743126;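 active = inhibition above mean plus 3 SD of compounds lying within the high and low control bounds, cut at about 19% in these data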
PLC-gamma1 inh = blocks human PLC-gamma1 enzyme activity; inhibition, % at 12.2 µM; purified PLC-gamma1, fluorogenic substrate, fluorescence; P19174; AID 720700; 370,000 compounds, 0.84% hits
PLCb3 inh = inhibitors of human phospholipase C beta3. Q01970. Purified PLC-beta3, fluorogenic substrate, fluorescence. inhibition, % at 12.2 µM. 370,000 compounds, 0.18% hits. AID 720704; in the data active = inhibition above about 11%
ARFGAP1 inh = rat ARFGAP1 inhibition. Arfgap1-stimulated ARF1 GTP hydrolysis, GDP FP detection. inhibition, % at 16.5 µM. 360,000 compounds, 0.26% hits. AID 651572;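 active = inhibition above a per-plate limit, mean inhibition of low control wells plus 3 SD, cut at about 25% in these data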
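Replicates: Single well per compound | Assay system: Truncated rat Arfgap1 GAP domain | Control set: No-Arfgap1 wells (100%) versus DMSO full-reaction wells (0%) | Times: Enzyme reaction 120 min at 25 °C after 20 min preincubation | Reagent: Human ARF1(Δ1-17)-GTP substrate | Measured by: Tracer-displacement fluorescence polarization with EDTA stop, 620/688 nm | Measure: Percent inhibition of Arfgap1-stimulated GTP hydrolysis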
ASAP1 inh = ASAP1 ArfGAP inhibition; Q9ULH1; ASAP1-stimulated ARF1 GTP hydrolysis, GDP FP detection; inhibition, % at 16.5 µM; 360,000 compounds, 0.19% hits; AID 624377; in the data active = inhibition above about 25%
PLCg1 ctr = inhibits human PLC-gamma1 in PLC-beta3 counter-screen; shares compounds with PLC-gamma1 inh; inhibition, % at 12.3 µM; purified PLC-gamma1, fluorogenic substrate, fluorescence; AID 743258; 3,300 compounds, 3.1% hits
PLCb3 confirm = confirmation of human PLC-beta3 inhibitors | shares compounds with PLC-gamma1 inh | purified PLC-beta3, fluorogenic substrate fluorescence | inhibition, % at 12.3 µM | 3,300 compounds, 1% hits | AID 743261; in the data active = inhibition above about 11%
Each line names hits and unclear results; the compound was inactive in the other large screens (follow-up assays come after a bar, where shown). Rule as the data show it, unless noted: active = inhibition above about 9.5%; inactive = the rest.

CCOC(=O)C1(CCCc2ccccc2)CCN(C(=O)C(C)n2cncn2)CC1 (stereo not given)	PLC-gamma1 inh 9.5 | PLCg1 ctr inactive | PLCb3 confirm inactive
CC(C)(C)OC(=O)C[C@H]1C/C=C\C[C@@H](CC(=O)N(CCO)Cc2ccccc2)C(=O)N2CCC[C@@H]2COC1=O	PLCb3 inh 11 | PLCg1 ctr inactive | PLCb3 confirm inactive
CC(=O)Nc1ccc(NC(=O)CSc2ccc(-c3cccnc3)nn2)cc1	none
CSc1cccc(NC(=S)N(CCCN2CCCC2)Cc2cccs2)c1	PLC-gamma1 inh 13 | PLCg1 ctr inactive | PLCb3 confirm inactive
CCn1c(SCC(=O)Nc2ccc(OC)c(OC)c2)nnc1-c1cccs1	PLC-gamma1 inh 12 | PLCg1 ctr inactive | PLCb3 confirm inactive
O=C1CC(c2ccc(Cl)cc2)c2c(O)cc(O)cc2O1 (stereo not given)	PLC-gamma1 inh 10.1 | PLCg1 ctr inactive | PLCb3 confirm inactive
Cc1nn(C)c(Cl)c1/C=N/OC(=O)c1ccc(F)cc1	none
N#CC1(NC(=O)CSc2nc3ccccc3s2)CCCCC1	PLC-gamma1 inh 12 | PLCg1 ctr inactive | PLCb3 confirm inactive
CCOC(=O)NC(NCC(O)c1ccccc1)(C(F)(F)F)C(F)(F)F (stereo not given)	none
CC(C)CN1C(=O)[C@@]2(CC(=O)N(C)C2c2ccccc2)c2cc(-n3cc(CO)nn3)ccc21 (stereo not given in full)	none (no result: ARFGAP1 inh, ASAP1 inh)
CCOC(=O)c1sc(-c2ccccc2)cc1NC(=O)CSc1nnnn1C	PLC-gamma1 inh 13 | PLCg1 ctr inactive | PLCb3 confirm inactive
CC(C)(C)OC(=O)C[C@@H]1C/C=C\C[C@H](CC(=O)N(CCO)Cc2ccccc2)C(=O)NCCOC1=O	PLCb3 inh 17 | PLCg1 ctr inactive | PLCb3 confirm inactive
O=C(c1ccc([N+](=O)[O-])cc1)N(Cc1ccccc1)Cc1ccccc1	PLC-gamma1 inh 10.3 | PLCg1 ctr inactive | PLCb3 confirm inactive
Cc1ccc(-c2nnc3sc(C4COc5ccccc5O4)nn23)cc1 (stereo not given)	none
Cc1ccc(-n2c(SCC(=O)Nc3ccccc3-c3ccccc3)nnc2-c2cccnc2)cc1	none (no result: ARFGAP1 inh, ASAP1 inh)
O=C(O)CNS(=O)(=O)c1ccc(F)cc1	none
O=C(NNC(=S)Nc1ccccc1)Nc1ccccc1	none
C#CCNC(=O)C[C@H]1C[C@@]2(C(=O)OC)C(=C[C@H](C(C)C)O[C@@H]2C2CC2)N(CCCCCCCC)C1=O	none (no result: ARFGAP1 inh, ASAP1 inh)
Nc1ccc(-c2nc3ccc(N)cc3[nH]2)cc1	none
CCCCCn1c(C(Cc2ccccc2)NC(=O)COC)nc2ccccc21 (stereo not given)	none
O=C(CC(=O)N/N=C/c1ccc(O)cc1)N/N=C/c1ccc(O)cc1	PLC-gamma1 inh 12 | PLCg1 ctr inactive | PLCb3 confirm inactive
CCOC(=O)CC[C@@H]1CC[C@]2(CCCN(C(=O)C3CCCC3)C2)O1	none (no result: ARFGAP1 inh, ASAP1 inh)
Cc1cc(Nc2ccc(Cl)cc2)n(-c2cccc(Cl)c2)n1	PLC-gamma1 inh 12 | PLCg1 ctr inactive | PLCb3 confirm inactive
CCOC(=O)c1csc(NC(=O)CSc2nnnn2-c2ccc3c(c2)OCCO3)n1	none
CC1CCC(NC(=O)CCN2C(=O)C3CC=CCC3C2=O)CC1 (stereo not given)	PLC-gamma1 inh 12.1 | PLCg1 ctr inactive | PLCb3 confirm inactive
O=C(CCc1nc2ccccc2s1)OCc1ccccc1	PLCb3 inh 11 | PLCg1 ctr inactive | PLCb3 confirm inactive
COc1ccc(S(=O)(=O)N2CCCCC2)cc1C(=O)N1CCCC1	PLC-gamma1 inh 11.9 | PLCg1 ctr inactive | PLCb3 confirm inactive
N#Cc1ccccc1CSc1ccccn1	PLCb3 inh 11 | PLCg1 ctr inactive | PLCb3 confirm inactive
O=C(NCCc1csc(-c2cccnc2)n1)c1ccc(Cl)cc1	PLC-gamma1 inh 12.7 | PLCg1 ctr inactive | PLCb3 confirm inactive
CN(C)CCOCCOc1ccc(Cl)cc1C(C)(C)C	none
